Activity calls are given as the source filed them. No cut-off for these calls is given here.
Tests used:
Mus musculus [1] = assay: Anticonvulsant activity in mouse assessed as protection against maximal electric shock-induced seizures at 100 mg/kg, ip after 4 hrs; type: functional, organism-based; set-up: dose 100 mg/kg
Procedure, shortened: (§1)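 Phase I maximal electroshock screen in mice. Compound given ip as a suspension in 0.5% methylcellulose at 30, 100 or 300 mg/kg, tested at 30 min and 4 h. Small groups (1–8); result is number protected/number tested.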

Mus musculus [2] = assay: Anticonvulsant activity in mouse assessed as protection against maximal electric shock-induced seizures at 30 mg/kg, ip after 0.5 hrs; type: functional, organism-based; set-up: dose 30 mg/kg; procedure, shortened: as §1
Mus musculus [3] = assay: Anticonvulsant activity in mouse assessed as protection against maximal electric shock-induced seizures at 30 mg/kg, ip after 4 hrs; type: functional, organism-based; set-up: dose 30 mg/kg; procedure, shortened: as §1
Mus musculus [4] = assay: Anticonvulsant activity in mouse assessed as protection against maximal electric shock-induced seizures at 300 mg/kg, ip after 0.5 hrs; type: functional, organism-based; set-up: dose 300 mg/kg; procedure, shortened: as §1
Mus musculus [5] = assay: Anticonvulsant activity in mouse assessed as protection against maximal electric shock-induced seizures at 300 mg/kg, ip after 4 hrs; type: functional, organism-based; set-up: dose 300 mg/kg; procedure, shortened: as §1
Mus musculus [6] = assay: Anticonvulsant activity against subcutaneous pentylenetetrazole-induced seizures in mouse at 30 mg/kg, ip after 0.5 hrs; type: functional, organism-based; set-up: dose 30 mg/kg
Procedure, shortened: (§2)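 Phase I screen in mice. Compound given ip as a suspension in 0.5% methylcellulose, read at 30 min and 4 h. Pentylenetetrazole 85 mg/kg in 0.9% NaCl was injected sc into the posterior midline and animals watched ≥30 min. Protection meant no clonic spasm lasting ≥5 s. Groups of 1–8 animals; result is protected/tested.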

Mus musculus [7] = assay: Anticonvulsant activity against subcutaneous pentylenetetrazole-induced seizures in mouse at 30 mg/kg, ip after 4 hrs; type: functional, organism-based; set-up: dose 30 mg/kg; procedure, shortened: as §2
Mus musculus [8] = assay: Anticonvulsant activity against subcutaneous pentylenetetrazole-induced seizures in mouse at 100 mg/kg, ip after 4 hrs; type: functional, organism-based; set-up: dose 100 mg/kg; procedure, shortened: as §2
Mus musculus [9] = assay: Anticonvulsant activity against subcutaneous pentylenetetrazole-induced seizures in mouse at 300 mg/kg, ip after 0.5 hrs; type: functional, organism-based; set-up: dose 300 mg/kg; procedure, shortened: as §2
Mus musculus [10] = assay: Anticonvulsant activity against subcutaneous pentylenetetrazole-induced seizures in mouse at 300 mg/kg, ip after 4 hrs; type: functional, organism-based; set-up: dose 300 mg/kg; procedure, shortened: as §2
Mus musculus [11] = assay: Neurotoxicity in mouse assessed as inability to maintain equilibrium on rotarod at 30 mg/kg, ip after 0.5 hrs by rotarod test; type: toxicity, organism-based; set-up: dose 30 mg/kg, route intraperitoneal; details: in vivo
Procedure, shortened: (§3)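 Drug given ip to mice as a suspension in 0.5% methylcellulose. At the stated time after dosing, each mouse was placed on a 1 inch knurled rod turning at 6 rpm. Neurotoxicity = inability to stay balanced at least 1 min in each of three trials. Scored as animals toxic/animals tested in small groups.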

Mus musculus [12] = assay: Neurotoxicity in mouse assessed as inability to maintain equilibrium on rotarod at 100 mg/kg, ip after 0.5 hrs by rotarod test; type: toxicity, organism-based; set-up: dose 100 mg/kg, route intraperitoneal; details: in vivo; procedure, shortened: as §3
Mus musculus [13] = assay: Neurotoxicity in mouse assessed as inability to maintain equilibrium on rotarod at 300 mg/kg, ip after 0.5 hrs by rotarod test; type: toxicity, organism-based; set-up: dose 300 mg/kg, route intraperitoneal; details: in vivo; procedure, shortened: as §3
Mus musculus [14] = assay: Neurotoxicity in mouse assessed as inability to maintain equilibrium on rotarod at 30 mg/kg, ip after 4 hrs by rotarod test; type: toxicity, organism-based; set-up: dose 30 mg/kg, route intraperitoneal; details: in vivo; procedure, shortened: as §3
Mus musculus [15] = assay: Neurotoxicity in mouse assessed as inability to maintain equilibrium on rotarod at 100 mg/kg, ip after 4 hrs by rotarod test; type: toxicity, organism-based; set-up: dose 100 mg/kg, route intraperitoneal; details: in vivo; procedure, shortened: as §3
Mus musculus [16] = assay: Neurotoxicity in mouse assessed as inability to maintain equilibrium on rotarod at 300 mg/kg, ip after 4 hrs by rotarod test; type: toxicity, organism-based; set-up: dose 300 mg/kg, route intraperitoneal; details: in vivo; procedure, shortened: as §3
[17] = Neurotoxicity in ip dosed mouse assessed as inability to maintain equilibrium on rotarod by rotarod test; type: toxicity, organism-based; details: in vivo
Procedure, shortened: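 Mice dosed ip with a suspension in 0.5% methylcellulose, then placed on a 1 inch knurled plastic rod rotating at 6 rpm. Toxicity = failure to keep equilibrium for at least 1 min in each of three trials.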

Mus musculus [18] = assay: Anticonvulsant activity in ip dosed mouse assessed as protection against maximal electric shock-induced seizures; type: functional; details: Mus musculus, ip; read-out: ED50
Mus musculus [19] = organism: Mus musculus; assay: Protective index, ratio of TD50 for neurotoxicity in mouse to ED50 for inhibition of maximal electroshock-induced seizures in mouse; type: functional
Rattus norvegicus [20] = assay: Neurotoxicity in rat assessed as neurological deficit at 30 mg/kg, po after 0.25 hrs […]; type: toxicity, organism-based; set-up: dose 30 mg/kg, route oral; details: in vivo
Procedure, shortened: (§4)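 Rats given the compound, suspended in 0.5% methylcellulose, by the stated route and dose. Neurological deficit was recorded at the listed times as ataxia and loss of placing response and muscle tone. Reported as number of rats showing toxicity/number tested.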

Rattus norvegicus [21] = assay: Neurotoxicity in rat assessed as neurological deficit at 30 mg/kg, po after 0.5 hrs […]; type: toxicity, organism-based; set-up: dose 30 mg/kg, route oral; details: in vivo; procedure, shortened: as §4
Rattus norvegicus [22] = assay: Neurotoxicity in rat assessed as neurological deficit at 30 mg/kg, po after 1 hr […]; type: toxicity, organism-based; set-up: dose 30 mg/kg, route oral; details: in vivo; procedure, shortened: as §4
Rattus norvegicus [23] = assay: Neurotoxicity in rat assessed as neurological deficit at 30 mg/kg, po after 2 hrs […]; type: toxicity, organism-based; set-up: dose 30 mg/kg, route oral; details: in vivo; procedure, shortened: as §4
Rattus norvegicus [24] = assay: Neurotoxicity in rat assessed as neurological deficit at 30 mg/kg, po after 4 hrs by rotarod test; type: toxicity, organism-based; set-up: dose 30 mg/kg, route oral; details: in vivo; procedure, shortened: as §4
Mus musculus [25] = assay: Anticonvulsant activity in mouse assessed as protection against maximal electric shock-induced seizures at 90 mg/kg, ip after 0.25 hrs; type: functional, organism-based; set-up: dose 90 mg/kg
Procedure, shortened: (§5)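 Time-to-peak-effect assay: MES protection read at 0.25–4 h after dosing. Mice ip (60–130 mg/kg), rats po (15 or 30 mg/kg) or ip (30 mg/kg). Groups of 4–8; result is protected/tested.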

Mus musculus [26] = assay: Anticonvulsant activity in mouse assessed as protection against maximal electric shock-induced seizures at 90 mg/kg, ip after 0.5 hrs; type: functional, organism-based; set-up: dose 90 mg/kg; procedure, shortened: as §5
Mus musculus [27] = assay: Anticonvulsant activity in mouse assessed as protection against maximal electric shock-induced seizures at 90 mg/kg, ip after 1 hr; type: functional, organism-based; set-up: dose 90 mg/kg; procedure, shortened: as §5
Mus musculus [28] = assay: Anticonvulsant activity in mouse assessed as protection against maximal electric shock-induced seizures at 90 mg/kg, ip after 4 hrs; type: functional, organism-based; set-up: dose 90 mg/kg; procedure, shortened: as §5
Mus musculus [29] = assay: Neurotoxicity in mouse assessed as inability to maintain equilibrium on rotarod at 90 mg/kg, ip after 24 hrs using rotarod test; type: toxicity, organism-based; set-up: dose 90 mg/kg, route intraperitoneal; details: in vivo; procedure, shortened: as §3
Mus musculus [30] = assay: Anticonvulsant activity in mouse assessed as protection against maximal electric shock-induced seizures at 70 mg/kg, ip after 0.5 hrs; type: functional, organism-based; set-up: dose 70 mg/kg; procedure, shortened: as §5
Mus musculus [31] = assay: Anticonvulsant activity in mouse assessed as protection against maximal electric shock-induced seizures at 70 mg/kg, ip after 1 hr; type: functional, organism-based; set-up: dose 70 mg/kg; procedure, shortened: as §5
Mus musculus [32] = assay: Anticonvulsant activity in mouse assessed as protection against maximal electric shock-induced seizures at 70 mg/kg, ip after 2 hrs; type: functional, organism-based; set-up: dose 70 mg/kg; procedure, shortened: as §5
Mus musculus [33] = assay: Anticonvulsant activity in mouse assessed as protection against maximal electric shock-induced seizures at 60 mg/kg, ip after 0.25 hrs; type: functional, organism-based; set-up: dose 60 mg/kg; procedure, shortened: as §5
Mus musculus [34] = assay: Anticonvulsant activity in ip dosed mouse assessed as time to show peak effect of protection against maximal electric shock-induced seizures; type: functional; procedure, shortened: as §5

With Cc1cccc(C)c1OCC(=O)N[C@H]1CCCC[C@@H]1O.O=C(O)C(O)C(O)C(=O)O the Activity (Mus musculus [1]) was “inactive”, the Activity (Mus musculus [2]) was “inactive” and the Activity (Mus musculus [3]) was “inactive”. For the same compound, the Activity (Mus musculus [4]) was “Active”, the Activity (Mus musculus [5]) was “inactive” and the Activity (Mus musculus [6]) was “inactive”. For the same compound, the Activity (Mus musculus [7]) was “inactive”, the Activity (Mus musculus [8]) was “inactive” and the Activity (Mus musculus [9]) was “inactive”. For the same compound, the Activity (Mus musculus [10]) was “inactive”, the Activity (Mus musculus [11]) was “Non-toxic” and the Activity (Mus musculus [12]) was “Non-toxic”. The Activity (Mus musculus [13]) was “Non-toxic”, the Activity (Mus musculus [14]) was “Non-toxic” and the Activity (Mus musculus [15]) was “Non-toxic”. The Activity (Mus musculus [16]) was “Non-toxic”, the TD50 [17] was 68.7 mg/kg and the ED50 (Mus musculus [18]) was 35.5 mg/kg. For the same compound, the “Ratio TD50/ED50” value (Mus musculus [19]) was 1.937, the Activity (Rattus norvegicus [20]) was “Non-toxic” and the Activity (Rattus norvegicus [21]) was “Non-toxic”. The Activity (Rattus norvegicus [22]) was “Non-toxic”, the Activity (Rattus norvegicus [23]) was “Non-toxic” and the Activity (Rattus norvegicus [24]) was “Non-toxic”. The Activity (Mus musculus [25]) was “Active”, the Activity (Mus musculus [26]) was “Active” and the Activity (Mus musculus [27]) was “inactive”. The Activity (Mus musculus [28]) was “inactive”, the Activity (Mus musculus [29]) was “Non-toxic” and the Activity (Mus musculus [30]) was “inactive”. The Activity (Mus musculus [31]) was “inactive”, the Activity (Mus musculus [32]) was “inactive” and the Activity (Mus musculus [33]) was “Active”. It also gave a Time (Mus musculus [34]) of 0.25 h.

Reference: ChEMBL document CHEMBL1921792, “Synthesis and anticonvulsant activity of trans- and cis-2-(2,6-dimethylphenoxy)-N-(2- or 4-hydroxycyclohexyl)acetamides and their amine analogs” (Bioorg Med Chem, 2011)
